Here are results for one compound from PMC6976987 (Molecular Genetics and Metabolism Reports, 2020).

Read-outs that look alike come from different tables or passages of the source.

One may read the half-life as the time in which the quantity being followed falls by half. A word on the AUC: it is concentration integrated over time. A word on the AUC(0-inf): it is the area under the concentration-time curve extrapolated to infinity. A higher AUC(0-inf) goes with high exposure. By Cmax is commonly meant the peak of the concentration-time curve. As usually defined, the Tmax is the time from dosing to the highest level.

This series is classed as in vivo, human. The following applies: for AUC: AUC0-τ; for AUC / AUC(0-inf) / Cmax: mean (SD); for AUC(0-inf): AUC0-∞; for Tmax: median (minimum, maximum). An outline of the steps:
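Open-label, fixed-sequence study in healthy CYP2D6 non-poor metabolizers. Oral test compound 84 mg, fasted: single dose Day 1, BID Days 2–8, then BID with a strong CYP3A/P-gp inhibitor 400 mg QD Days 9–15. Plasma sampled to 36 h Day 1, 12 h Day 8, 72 h Day 15, plus pre-dose samples. LC-MS/MS, LLOQ 0.2 ng/mL. Non-compartmental PK; ratios from log-transformed mixed-effects model with 90% CI.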

The mark [1] stands for this setting: CYP2D6 EMs only, eliglustat 84 mg BID with ketoconazole 400 mg QD.
Where [2] appears, read: CYP2D6 non-PMs, eliglustat 84 mg BID with ketoconazole 400 mg QD.
Setting [3] is: human, plasma, oral, 84 mg, eliglustat 84 mg BID, Days 2 to 8, all (N = 33).
The mark [4] stands for this setting: human, plasma, oral, 84 mg, eliglustat 84 mg single dose, Day 1, all (N = 36).
[5] abbreviates: human, plasma, oral, eliglustat 84 mg BID + ketoconazole 400 mg QD, Days 9 to 15, all (N = 33).

With `CCCCCCCC(=O)N[C@H](CN1CCCC1)[C@H](O)c1ccc2c(c1)OCCO2` [eliglustat], the “increase in eliglustat AUC0-τ compared to eliglustat alone” value under setting [1] came to 4.4 fold. Further, the “increase in eliglustat Cmax compared to eliglustat alone” value under setting [1] came to 4.0 fold and the “increase in eliglustat Cmax compared to eliglustat alone” value under setting [2] is listed as 3.8 fold. Also, the “increase in eliglustat AUC0-τ (exposure) compared to eliglustat alone” value under setting [2] stood at 4.3 fold. Also, the “Ratio (%) of geometric least squares mean, Cmax” value (all subjects, multiple dose, test 400 mg ketoconazole oral QD + 84 mg eliglustat oral BID (N = 33) vs reference 84 mg eliglustat oral BID alone (N = 33)) was 3.84%. In addition, the “Ratio (%) of geometric least squares mean, AUC0-t” value (all subjects, multiple dose, test 400 mg ketoconazole oral QD + 84 mg eliglustat oral BID (N = 33) vs reference 84 mg eliglustat oral BID alone (N = 33), 0 to 12 h) came out at 4.27%. For the same compound, the “increase in eliglustat exposure” value (co-administered with ketoconazole (discussion, rounded)) was determined as 4 fold. Where the note is “human, plasma, oral, 84 mg”, the half-life is 5.1 h. Besides, the AUC runs as follows: (human, plasma, oral, 84 mg, eliglustat 84 mg BID, Days 2 to 8, CYP2D6 EMs only (N = 31), 0 to 12 h) 119 ng·h/mL; (human, plasma, oral, 84 mg, eliglustat 84 mg BID, Days 2 to 8, all (N = 33), 0 to 12 h) 113 ng·h/mL; (human, plasma, oral, eliglustat 84 mg BID + ketoconazole 400 mg QD, Days 9 to 15, CYP2D6 EMs only (N = 31), 0 to 12 h) 501 ng·h/mL; (human, plasma, oral, eliglustat 84 mg BID + ketoconazole 400 mg QD, Days 9 to 15, all (N = 33), 0 to 12 h) 474 ng·h/mL. Also, the AUC(0-inf) by setting is: (human, plasma, oral, 84 mg, eliglustat 84 mg single dose, Day 1, CYP2D6 EMs only (N = 32)) 77.2 ng·h/mL; (human, plasma, oral, 84 mg, eliglustat 84 mg single dose, Day 1, all (N = 34)) 73.2 ng·h/mL. Further, the Cmax is, setting by setting: (human, plasma, oral, 84 mg, eliglustat 84 mg BID, Days 2 to 8, CYP2D6 EMs only (N = 31)) 19.5 ng/mL; under setting [3], 18.6 ng/mL; (human, plasma, oral, 84 mg, eliglustat 84 mg single dose, Day 1, CYP2D6 EMs only (N = 34)) 10.3 ng/mL; under setting [4], 9.87 ng/mL; (human, plasma, oral, eliglustat 84 mg BID + ketoconazole 400 mg QD, Days 9 to 15, CYP2D6 EMs only (N = 31)) 71 ng/mL; under setting [5], 67.2 ng/mL. Also, the Tmax reads like this: under setting [3], 2 h; under setting [4], 1.6 h; under setting [5], 2.3 h.
